From ChEMBL document CHEMBL2380292, “Discovery of SAR184841, a potent and long-lasting inhibitor of 11β-hydroxysteroid dehydrogenase type 1, active in a physiopathological animal model of T2D” (Bioorg Med Chem Lett, 2013)

Key:
[1] = Permeability across human Caco2 cells; format: ADME, cell-based; details: Caco-2, read-out: permeability
Method in brief: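 Permeability was measured with the compound alone and in the presence of the P-gp inhibitor elacridar, and expressed in 10^-7 cm/s.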

Mus musculus [2] = assay: Ex vivo inhibition of 11beta-HSD1 in C57Bl/6J mouse subcutaneous fat at 30 mg/kg, po after 16 hrs; format: functional
Method in brief: (§1)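 Mice given a single oral dose as a suspension in Tween 80/0.6% methylcellulose (0.5/99.5, v/v) at 10 mL/kg. At 2 h or 16 h post-dose, animals were killed by cervical dislocation and 50 mg liver and 200 mg subcutaneous fat were taken for 11β-HSD1 activity. Reactions were stopped with HCl 1 N/methanol (1/1). 3H-cortisone and 3H-cortisol were quantified by HPLC with flow scintillation detection.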

Mus musculus [3] = assay: Ex vivo inhibition of 11beta-HSD1 in C57Bl/6J mouse liver at 30 mg/kg, po after 16 hrs; format: functional; method in brief: as §1
Liver microsomes [4] = assay: Metabolic stability in rat liver microsomes; format: ADME, Microsome
Liver microsomes [5] = assay: Metabolic stability in human liver microsomes; format: ADME, Microsome
Liver = assay: Metabolic stability in mouse liver microsomes; format: ADME, Microsome
[6] = target: 11-beta-hydroxysteroid dehydrogenase 1 (Mus musculus, UniProt P50172); assay: Inhibition of mouse recombinant 11beta-HSD1 by scintillation proximity assay
11-beta-hydroxysteroid dehydrogenase 1 (Mus musculus, UniProt P50172), sequence (P50172 whole entry): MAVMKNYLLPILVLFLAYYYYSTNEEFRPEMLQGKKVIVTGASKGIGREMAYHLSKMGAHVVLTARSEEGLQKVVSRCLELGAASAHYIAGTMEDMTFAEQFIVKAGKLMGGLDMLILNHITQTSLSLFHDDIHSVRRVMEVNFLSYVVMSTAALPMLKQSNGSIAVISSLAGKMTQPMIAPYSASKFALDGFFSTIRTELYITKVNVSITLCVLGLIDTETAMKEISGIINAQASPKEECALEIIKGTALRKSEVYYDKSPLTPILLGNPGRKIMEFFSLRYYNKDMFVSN

[7] = target: 11-beta-hydroxysteroid dehydrogenase 1 (Rattus norvegicus, UniProt P16232); assay: Inhibition of rat 11beta-HSD1
11-beta-hydroxysteroid dehydrogenase 1 (Rattus norvegicus, UniProt P16232), sequence (P16232 whole entry): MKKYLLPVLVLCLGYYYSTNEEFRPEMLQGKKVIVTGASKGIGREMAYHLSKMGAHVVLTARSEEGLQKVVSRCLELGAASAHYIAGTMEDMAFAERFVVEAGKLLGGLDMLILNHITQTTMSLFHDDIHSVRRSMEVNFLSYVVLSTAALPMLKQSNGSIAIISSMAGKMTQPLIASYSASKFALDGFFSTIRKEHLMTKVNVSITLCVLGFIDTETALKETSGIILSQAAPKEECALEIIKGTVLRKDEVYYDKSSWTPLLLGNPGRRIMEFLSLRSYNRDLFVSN

Cytochrome P450 3A4 = Cytochrome P450 3A4 (Homo sapiens, UniProt P08684); assay: Inhibition of CYP3A4 (unknown origin); format: ADME
Cytochrome P450 3A4, sequence (P08684 whole entry): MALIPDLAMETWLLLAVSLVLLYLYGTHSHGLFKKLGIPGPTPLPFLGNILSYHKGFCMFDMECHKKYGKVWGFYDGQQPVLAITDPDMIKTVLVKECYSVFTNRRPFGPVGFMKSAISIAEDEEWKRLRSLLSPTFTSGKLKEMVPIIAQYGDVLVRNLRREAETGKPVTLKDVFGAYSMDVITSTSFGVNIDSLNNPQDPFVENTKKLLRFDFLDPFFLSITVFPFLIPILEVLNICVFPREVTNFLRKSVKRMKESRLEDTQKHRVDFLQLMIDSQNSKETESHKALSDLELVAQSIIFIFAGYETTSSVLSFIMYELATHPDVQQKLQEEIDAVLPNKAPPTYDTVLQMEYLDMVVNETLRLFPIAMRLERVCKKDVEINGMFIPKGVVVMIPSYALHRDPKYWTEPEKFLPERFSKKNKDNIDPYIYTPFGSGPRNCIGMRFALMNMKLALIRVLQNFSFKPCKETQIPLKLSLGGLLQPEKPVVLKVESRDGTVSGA

Mus musculus [8] = assay: Ex vivo inhibition of 11beta-HSD1 in C57Bl/6J mouse subcutaneous fat at 10 mg/kg, os after 2 hrs; format: functional; details: sc; method in brief: as §1
Mus musculus [9] = assay: Ex vivo inhibition of 11beta-HSD1 in C57Bl/6J mouse liver at 10 mg/kg, os after 2 hrs; format: functional; method in brief: as §1
[10] = target: T1, 11-beta-hydroxysteroid dehydrogenase type 2 (Homo sapiens, UniProt P80365); assay: Inhibition of human 11beta-HSD2
T1 sequence (P80365 whole entry): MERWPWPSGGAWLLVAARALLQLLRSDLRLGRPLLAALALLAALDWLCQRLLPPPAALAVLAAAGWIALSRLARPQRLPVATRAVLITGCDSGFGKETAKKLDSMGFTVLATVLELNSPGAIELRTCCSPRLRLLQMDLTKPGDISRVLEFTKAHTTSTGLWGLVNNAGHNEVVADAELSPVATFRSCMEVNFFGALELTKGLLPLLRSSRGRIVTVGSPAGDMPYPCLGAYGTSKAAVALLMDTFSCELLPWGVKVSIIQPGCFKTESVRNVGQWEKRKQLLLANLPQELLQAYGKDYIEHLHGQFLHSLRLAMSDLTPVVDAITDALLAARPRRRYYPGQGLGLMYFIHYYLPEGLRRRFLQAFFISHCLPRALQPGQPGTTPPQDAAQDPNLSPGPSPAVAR

Mus musculus [11] = assay: Ex vivo inhibition of 11beta-HSD1 in C57Bl/6J mouse subcutaneous fat at 30 mg/kg, os after 2 hrs; format: functional; details: sc; method in brief: as §1
Mus musculus [12] = assay: Ex vivo inhibition of 11beta-HSD1 in C57Bl/6J mouse liver at 30 mg/kg, os after 2 hrs; format: functional; method in brief: as §1
Mus musculus [13] = assay: Ex vivo inhibition of 11beta-HSD1 in C57Bl/6J mouse subcutaneous fat at 3 mg/kg, po after 16 hrs; format: functional; method in brief: as §1
Mus musculus [14] = assay: Ex vivo inhibition of 11beta-HSD1 in C57Bl/6J mouse liver at 3 mg/kg, po after 16 hrs; format: functional; method in brief: as §1

SMILES	Papp [1] [×10⁻⁶ cm/s]	Stability (Liver microsomes [4]) [%]	Stability (Liver microsomes [5]) [%]	Stability (Liver) [%]	IC50 [6] [nM]	IC50 [7] [nM]	IC50 (Cytochrome P450 3A4) [nM]	IC50 [10] [nM]	inhibition in vivo at 30 mg/kg (Mus musculus [2]) [%]	inhibition in vivo at 30 mg/kg (Mus musculus [3]) [%]	inhibition in vivo at 10 mg/kg (Mus musculus [8]) [%]	inhibition in vivo at 10 mg/kg (Mus musculus [9]) [%]	inhibition in vivo at 30 mg/kg (Mus musculus [11]) [%]	inhibition in vivo at 30 mg/kg (Mus musculus [12]) [%]	inhibition in vivo at 3 mg/kg (Mus musculus [13]) [%]	inhibition in vivo at 3 mg/kg (Mus musculus [14]) [%]
CC(C)(C)N1CCN(c2ccc(N3CCN(C(=O)N[C@H]4C5CC6CC4C[C@](O)(C6)C5)c4ccccc43)nc2)CC1	3.4	20	14	6	8	18			20	55						
O=C(N[C@H]1C2CC3CC1C[C@](O)(C3)C2)N1CCN(c2ccc(N3CCN(S(=O)(=O)C4CC4)CC3)cn2)c2ccccc21	9.8	23	9	22	21	21	> 10000		40	65						
COc1ccc(-c2cnc(N3CCN(C(=O)N4CCC(c5cn[nH]c5)C4)c4ccccc43)nc2)cc1 (centres undefined)						600	< 300	> 10000					70	90		
NC(=O)[C@]12CC3CC(C1)[C@@H](NC(=O)N1CCN(c4ccc(N5CCN(S(=O)(=O)C6CC6)CC5)cn4)c4ccccc41)C(C3)C2	0.4	31	1	18	8	9	> 30000		50	75					> 50	> 50
CS(=O)(=O)N1CCN(c2ccc(N3CCN(C(=O)N[C@H]4C5CC6CC4C[C@](O)(C6)C5)c4ccccc43)cc2)CC1	19.4	17	2	9	1	114	> 10000		55	80						
CS(=O)(=O)N1CCN(c2cnc(N3CCN(C(=O)N[C@H]4C5CC6CC4C[C@](O)(C6)C5)c4ccccc43)nc2)CC1	0.7	24	9	18	1	28	> 10000		0	30						
CS(=O)(=O)N1CCN(c2ccc(N3CCN(C(=O)N[C@H]4C5CC6CC4C[C@](C(N)=O)(C6)C5)c4ccccc43)cc2)CC1	3	26	3	22	5	24	> 10000		30	55						
CC(=O)N1CCN(c2ccc(N3CCN(C(=O)N[C@H]4C5CC6CC4C[C@](O)(C6)C5)c4ccccc43)nc2)CC1	1	18	5	14		65	> 30000		0	0						

Further lines, with some results ahead:

Papp [1] [×10⁻⁶ cm/s]	Stability (Liver microsomes [4]) [%]	Stability (Liver microsomes [5]) [%]	Stability (Liver) [%]	IC50 [6] [nM]	IC50 [7] [nM]	IC50 (Cytochrome P450 3A4) [nM]	IC50 [10] [nM]	SMILES	inhibition in vivo at 30 mg/kg (Mus musculus [2]) [%]	inhibition in vivo at 30 mg/kg (Mus musculus [3]) [%]	inhibition in vivo at 10 mg/kg (Mus musculus [8]) [%]	inhibition in vivo at 10 mg/kg (Mus musculus [9]) [%]	inhibition in vivo at 30 mg/kg (Mus musculus [11]) [%]	inhibition in vivo at 30 mg/kg (Mus musculus [12]) [%]	inhibition in vivo at 3 mg/kg (Mus musculus [13]) [%]	inhibition in vivo at 3 mg/kg (Mus musculus [14]) [%]
7.9	12	12	18	2	16	> 30000		CS(=O)(=O)N1CCN(c2ccc(N3CCN(C(=O)N[C@H]4C5CC6CC4C[C@](O)(C6)C5)c4ccccc43)nc2)CC1	20	47						
	70	89	96	5	100	> 10000		COc1ccc(-c2cnc(N3CCN(C(=O)N[C@H]4C5CC6CC4C[C@](OC(N)=O)(C6)C5)c4ccccc43)nc2)cc1								
24.8	33	41	21	15	110	> 10000		COc1ccc(-c2cnc(N3CCN(C(=O)N[C@H]4C5CC6CC4C[C@](O)(C6)C5)c4ccccc43)nc2)cc1			30	40				
18.2	32	49	27	36	70	> 10000		COc1ccc(-c2cnc(N3CCN(C(=O)N[C@H]4C5CC6CC4C[C@](C(N)=O)(C6)C5)c4ccccc43)nc2)cc1								
